Active and inactive are the calls of the source. The rule behind the calls is not given here.
Experiments:
[1] = target: T1, Signal transducer and activator of transcription 3 (Homo sapiens, UniProt P40763); assay: Inhibition of Stat3 activity in human U251MG cells assessed as phosphorylated Stat3 level at 5 uM by immunoblot analysis; type: cell-based; details: U-251, TDE = time-dependent effect
[2] = Antiproliferative activity against human Glioma (G10) patient derived xenograft cells at 5 uM after 72 hrs by cyquant assay; type: functional, Glioma cell
[3] = target: Signal transducer and activator of transcription 1/ 3 (Mus musculus) (UniProt P42227+P42225); assay: Inhibition of Stat1:Stat3 dimer DNA binding activity in EGF-stimulated mouse NIH3T3 nuclear extract expressing human EGFR assessed as residual activity at 5 uM preincubated for 30 mins followed by addition of radiolabeled probe hSIE for 30 mins by EMSA; type: cell-free
[4] = target: T2, Signal transducer and activator of transcription 1 (Mus musculus) (UniProt P42225); assay: Inhibition of Stat1 dimer DNA binding activity in EGF-stimulated mouse NIH3T3 nuclear extract expressing human EGFR at 5 uM preincubated for 30 mins followed by addition of radiolabeled probe hSIE for 30 mins by EMSA
T2 sequence (whole entry): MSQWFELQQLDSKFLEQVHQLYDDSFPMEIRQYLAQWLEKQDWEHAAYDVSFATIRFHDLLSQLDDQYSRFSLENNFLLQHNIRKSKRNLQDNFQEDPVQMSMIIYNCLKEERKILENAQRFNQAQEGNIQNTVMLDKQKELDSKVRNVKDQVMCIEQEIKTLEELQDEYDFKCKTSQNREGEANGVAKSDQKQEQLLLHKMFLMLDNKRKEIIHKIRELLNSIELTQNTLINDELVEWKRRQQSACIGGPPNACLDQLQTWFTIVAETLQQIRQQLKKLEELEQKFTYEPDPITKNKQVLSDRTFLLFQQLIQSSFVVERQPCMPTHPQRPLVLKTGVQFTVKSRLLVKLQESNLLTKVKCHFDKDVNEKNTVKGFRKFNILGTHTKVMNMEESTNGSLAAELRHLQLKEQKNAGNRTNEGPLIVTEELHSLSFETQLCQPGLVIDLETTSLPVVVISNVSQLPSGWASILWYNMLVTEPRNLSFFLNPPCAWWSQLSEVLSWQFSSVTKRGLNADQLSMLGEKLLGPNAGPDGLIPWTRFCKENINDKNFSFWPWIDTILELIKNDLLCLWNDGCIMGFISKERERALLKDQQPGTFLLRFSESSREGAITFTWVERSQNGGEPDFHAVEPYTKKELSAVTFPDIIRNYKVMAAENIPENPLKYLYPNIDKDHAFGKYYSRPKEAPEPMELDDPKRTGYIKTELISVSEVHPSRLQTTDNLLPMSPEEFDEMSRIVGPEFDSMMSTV

[5] = target: T1, Signal transducer and activator of transcription 3; assay: Inhibition of Stat3 dimer DNA binding activity in human U251MG cells nuclear extract at 5 uM by EMSA using radiolabeled probe hSIE; type: cell-based; details: U-251, TDE = time-dependent effect
How it was run: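 Sub-confluent U251MG or U373MG cells treated with compound (5 μM for 0–24 h, or 0–5 μM for 1.5 h). Stat3:DNA bands scanned, quantified and plotted against concentration to derive IC50. Controls were 0.025% DMSO.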

[6] = target: T1, Signal transducer and activator of transcription 3; assay: Inhibition of Stat3 activity in human glioma (G22) patient-derived mouse xenograft cells assessed as phosphorylated Stat3 level at 5 uM after 3 hrs by immunoblot analysis
How it was run: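 Cultured G22 glioma patient-derived mouse xenograft cells (DMEM, 5–10% heat-inactivated FBS) treated with 5 μM compound for 0–24 h. Whole-cell lysates immunoblotted for pStat3, Stat3, GAPDH.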

[7] = test system: U373 MG; assay: Increase in importin subunit alpha2 expression in human U373MG cells at 5 uM for 2 hrs by immunoblot analysis; type: functional, cell-based; details: U-373MG ATCC
[8] = test system: U-251; assay: Antimitotic activity in human U251MG cells assessed as defect in sister chromatid segragation at 8 uM after 15 hrs confocal microscopic analysis; type: functional, cell-based
How it was run: (§1)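 U251MG on coverslips synchronized by double thymidine block (2 mM), released 9 h, treated 15 h (8 μM; paclitaxel 100 nM). Fixed 4% paraformaldehyde, digitonin-permeabilized, BSA-blocked, stained for β-tubulin and MAP1B with DAPI counterstain; chromatid structure and segregation scored by confocal microscopy.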

[9] = target: Microtubule-associated protein 1B (Homo sapiens) (UniProt P46821); assay: Decrease in MAP1B expression in human U251MG cells at 5 uM for 2 hrs by immunoblot analysis; type: functional, cell-based; details: U-251
[10] = Decrease in TrxR1 expression in human U251MG cells at 5 uM for 2 hrs by immunoblot analysis; type: functional, cell-based; details: U-251
[11] = test system: U-251; assay: Antitumor activity against human U251MG cells xenografted in mouse assessed as decrease in pStat3 level in tumor at 2 mg/kg three times a week for 33 days administered via oral gavage by immunoblot analysis; type: functional, organism-based
How it was run: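 Female athymic nude mice, 4 weeks old, given subcutaneous flank injections of 7.3×10^6 U251MG cells in PBS/matrigel; dosing began at 170–250 mm3 tumors (day 20). Oral gavage 2 mg/kg, vehicle 1% DMSO, for 33 days. Caliper volumes V = 0.52×a²×b, compared with vehicle by paired t test; tumor lysates immunoblotted for pStat3, Stat3, GAPDH.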

[12] = test system: U-251; assay: Antimitotic activity in human U251MG cells assessed as defect in chromatid structure at 8 uM after 15 hrs confocal microscopic analysis; type: functional, cell-based; how it was run: as §1
[13] = test system: Mus musculus; assay: Toxicity in mouse xenografted with U251MG cells assessed as activity at 2 mg/kg three times a week for 33 days administered via oral gavage; type: organism-based, U-251; details: in vivo, 792 h
How it was run: (§2)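 Four-week-old female athymic nude mice, injected subcutaneously in the left flank with 7.3×10^6 U251MG cells in PBS/matrigel (1:1). Tumors of 170–250 mm^3 formed by day 20, and groups were matched for mean size. Dosing was 2 mg/kg by oral gavage, three times weekly for 33 days, with 1% DMSO vehicle. Animals were monitored daily and weighed every 3 days.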

[14] = target: Microtubule-associated protein 1B (Homo sapiens) (UniProt P46821); assay: Decrease in MAP1B expression in human U373MG cells at 5 uM for 2 hrs by immunoblot analysis; type: functional, cell-based; details: U-373MG ATCC
[15] = Decrease in G6PD expression in human U251MG cells at 5 uM for 2 hrs by immunoblot analysis; type: functional, cell-based; details: U-251
[16] = test system: U-251; assay: Increase in importin subunit alpha2 expression in human U251MG cells at 5 uM for 1 hr by mass spectrometry relative to control; type: functional
How it was run: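 Global proteomic mass spectrometry of lysates from U251MG cells treated 1 h with 5 μM compound; protein levels expressed relative to DMSO-treated cells.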

[17] = test system: Mus musculus; assay: Toxicity in mouse xenografted with U251MG cells assessed as effect on body weight at 2 mg/kg three times a week for 33 days administered via oral gavage; type: organism-based, U-251; details: in vivo, 792 h; how it was run: as §2
[18] = target: Microtubule-associated protein 1B (Homo sapiens) (UniProt P46821); assay: Decrease in MAP1B expression in human U251MG cells at 5 uM for 1 hr by mass spectrometry relative to control; type: functional, cell-based; details: U-251
How it was run: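 U251MG cells treated 1 h with 5 μM compound; whole-cell lysates analyzed by global proteomics mass spectrometry; protein levels expressed relative to DMSO-treated cells.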

[19] = test system: Mus musculus; assay: Toxicity in mouse xenografted with U251MG cells assessed as lethargy at 2 mg/kg three times a week for 33 days administered via oral gavage; type: organism-based, U-251; details: in vivo, 792 h; how it was run: as §2
[20] = Decrease in vimentin expression in human Glioma (G22) patient derived xenograft cells at 5 uM for 2 hrs by immunoblot analysis; type: functional; details: Glioma cell
[21] = Decrease in TrxR1 expression in human Glioma (G22) patient derived xenograft cells at 5 uM for 2 hrs by immunoblot analysis; type: functional; details: Glioma cell

T1 sequence (P40763 whole entry): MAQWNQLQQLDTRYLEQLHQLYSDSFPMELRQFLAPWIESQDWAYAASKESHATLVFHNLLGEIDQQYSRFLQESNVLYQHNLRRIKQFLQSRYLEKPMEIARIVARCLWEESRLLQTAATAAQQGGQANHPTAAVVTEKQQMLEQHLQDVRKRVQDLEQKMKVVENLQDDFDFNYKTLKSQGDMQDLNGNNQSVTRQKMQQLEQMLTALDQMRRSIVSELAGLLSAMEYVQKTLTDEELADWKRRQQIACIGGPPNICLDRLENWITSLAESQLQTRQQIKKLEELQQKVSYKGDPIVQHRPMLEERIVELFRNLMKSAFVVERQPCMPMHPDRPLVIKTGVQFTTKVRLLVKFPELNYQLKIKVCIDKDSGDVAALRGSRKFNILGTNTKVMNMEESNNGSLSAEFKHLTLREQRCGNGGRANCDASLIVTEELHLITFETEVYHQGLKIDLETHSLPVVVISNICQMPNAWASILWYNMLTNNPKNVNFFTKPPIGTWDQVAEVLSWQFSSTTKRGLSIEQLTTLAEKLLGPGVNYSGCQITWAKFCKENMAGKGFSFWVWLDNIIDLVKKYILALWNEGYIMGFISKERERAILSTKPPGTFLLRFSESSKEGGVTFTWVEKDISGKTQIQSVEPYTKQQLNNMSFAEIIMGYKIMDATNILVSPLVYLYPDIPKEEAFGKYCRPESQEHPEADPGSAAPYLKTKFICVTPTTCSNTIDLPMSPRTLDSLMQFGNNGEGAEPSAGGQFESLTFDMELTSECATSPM
Microtubule-associated protein 1B (Homo sapiens), sequence (P46821 2-2206 limits assumed): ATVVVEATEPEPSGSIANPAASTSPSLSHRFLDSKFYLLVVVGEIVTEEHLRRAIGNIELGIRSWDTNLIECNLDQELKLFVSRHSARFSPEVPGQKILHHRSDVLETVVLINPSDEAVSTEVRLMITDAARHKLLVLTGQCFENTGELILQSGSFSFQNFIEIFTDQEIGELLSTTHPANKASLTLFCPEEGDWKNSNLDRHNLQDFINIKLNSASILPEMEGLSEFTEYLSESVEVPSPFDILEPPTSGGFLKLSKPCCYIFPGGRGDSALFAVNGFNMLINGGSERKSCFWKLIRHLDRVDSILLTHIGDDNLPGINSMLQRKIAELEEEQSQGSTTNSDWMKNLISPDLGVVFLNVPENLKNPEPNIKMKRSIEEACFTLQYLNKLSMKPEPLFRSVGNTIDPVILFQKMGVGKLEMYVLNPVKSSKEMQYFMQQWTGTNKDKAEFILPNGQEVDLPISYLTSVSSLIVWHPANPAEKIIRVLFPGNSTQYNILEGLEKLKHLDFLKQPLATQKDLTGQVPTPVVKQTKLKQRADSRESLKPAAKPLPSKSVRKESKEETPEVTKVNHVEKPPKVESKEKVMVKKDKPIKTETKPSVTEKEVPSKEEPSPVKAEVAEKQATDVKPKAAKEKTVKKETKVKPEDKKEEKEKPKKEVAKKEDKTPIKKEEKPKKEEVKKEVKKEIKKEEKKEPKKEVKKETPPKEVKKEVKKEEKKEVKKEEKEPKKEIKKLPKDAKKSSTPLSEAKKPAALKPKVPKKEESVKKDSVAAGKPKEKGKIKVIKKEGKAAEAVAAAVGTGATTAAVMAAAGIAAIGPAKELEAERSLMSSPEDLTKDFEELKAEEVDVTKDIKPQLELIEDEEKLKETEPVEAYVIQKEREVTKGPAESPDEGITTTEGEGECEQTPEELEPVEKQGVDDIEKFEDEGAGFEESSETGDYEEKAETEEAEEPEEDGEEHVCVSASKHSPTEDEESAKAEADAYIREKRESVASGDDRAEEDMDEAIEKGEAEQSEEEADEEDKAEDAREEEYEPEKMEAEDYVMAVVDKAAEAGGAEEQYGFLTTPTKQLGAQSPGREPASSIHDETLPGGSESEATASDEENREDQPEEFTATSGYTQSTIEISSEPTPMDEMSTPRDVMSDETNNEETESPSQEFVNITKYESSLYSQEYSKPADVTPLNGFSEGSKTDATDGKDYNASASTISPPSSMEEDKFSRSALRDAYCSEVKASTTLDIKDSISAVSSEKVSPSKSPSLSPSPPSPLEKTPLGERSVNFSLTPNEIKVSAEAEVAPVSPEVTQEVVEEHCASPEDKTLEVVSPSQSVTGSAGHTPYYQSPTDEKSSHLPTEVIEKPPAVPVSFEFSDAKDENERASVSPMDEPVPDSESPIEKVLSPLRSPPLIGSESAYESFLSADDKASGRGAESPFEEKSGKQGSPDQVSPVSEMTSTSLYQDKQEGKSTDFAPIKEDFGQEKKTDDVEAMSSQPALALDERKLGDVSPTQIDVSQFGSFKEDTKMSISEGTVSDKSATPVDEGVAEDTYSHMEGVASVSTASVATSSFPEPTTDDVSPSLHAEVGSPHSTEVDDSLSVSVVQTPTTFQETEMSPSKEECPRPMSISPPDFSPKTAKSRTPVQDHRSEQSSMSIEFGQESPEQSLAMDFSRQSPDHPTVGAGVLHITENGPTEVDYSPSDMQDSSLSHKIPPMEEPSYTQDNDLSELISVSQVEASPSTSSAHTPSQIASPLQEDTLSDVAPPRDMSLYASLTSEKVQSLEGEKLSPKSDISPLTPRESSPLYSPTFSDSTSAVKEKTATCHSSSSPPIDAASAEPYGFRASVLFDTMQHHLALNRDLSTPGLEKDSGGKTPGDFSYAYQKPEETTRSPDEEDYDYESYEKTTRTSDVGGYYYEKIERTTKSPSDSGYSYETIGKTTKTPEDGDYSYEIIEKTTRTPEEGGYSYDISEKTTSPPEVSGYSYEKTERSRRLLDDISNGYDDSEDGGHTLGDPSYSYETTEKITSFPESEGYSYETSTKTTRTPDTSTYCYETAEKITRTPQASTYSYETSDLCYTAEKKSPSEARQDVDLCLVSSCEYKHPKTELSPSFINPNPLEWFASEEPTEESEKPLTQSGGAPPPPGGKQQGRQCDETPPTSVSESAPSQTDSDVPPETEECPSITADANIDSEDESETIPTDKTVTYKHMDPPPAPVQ
Microtubule-associated protein 1B (Homo sapiens), sequence (P46821 2207-2468 limits assumed): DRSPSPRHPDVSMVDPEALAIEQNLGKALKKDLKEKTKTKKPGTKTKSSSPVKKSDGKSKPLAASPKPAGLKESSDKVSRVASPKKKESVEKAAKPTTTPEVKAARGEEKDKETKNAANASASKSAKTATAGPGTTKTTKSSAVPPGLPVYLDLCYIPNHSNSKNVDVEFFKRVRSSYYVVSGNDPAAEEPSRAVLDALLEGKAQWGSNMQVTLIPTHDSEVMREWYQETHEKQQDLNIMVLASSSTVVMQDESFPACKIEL

| inhibition [1] | Activity [3] | inhibition [4] | inhibition [5] | inhibition [6] | inhibition [9] | inhibition [14] | fold change (FC) [18] | SMILES | inhibition (INH) [2] | Activity [7] | Activity [8] | inhibition [10] | Activity [11] | Activity [12] | Activity [13] | inhibition [15] | fold change (FC) [16] | Activity [17] | Activity [19] | inhibition [20] | also measured |
| --- | --- | --- | --- | --- | --- | --- | --- | --- | --- | --- | --- | --- | --- | --- | --- | --- | --- | --- | --- | --- | --- |
| tde | 42% | inactive | tde | Active |  |  |  | C/C=C(\C)C(=O)O[C@H]1C[C@@H](C)[C@]2(OC)CC[C@](C)(/C=C3/OC(=O)C(COC(C)=O)=C31)O2 | 45% |  |  |  |  |  |  |  |  |  |  |  |  |
| tde | 18% | inactive | tde | Active | Active | Active | 0.413 | C/C=C(\C)C(=O)OCC1=C2/C(=C\[C@@]3(C)CC[C@](O)(O3)[C@H](C)C[C@@H]2O)OC1=O | 45% | Active | Active | Active | Active | Active | Non-toxic | Active | 2.421 | Non-toxic | Non-toxic | Active | inhibition [21]: Active |
| tde | 67% | inactive | tde | Active | Active | Active | 0.649 | C/C=C(\C)C(=O)O[C@H]1C[C@@H](C)[C@]2(O)CC[C@](C)(/C=C3/OC(=O)C(COC(C)=O)=C31)O2 | 45% | Active | Active | Active | Active | Active | Non-toxic | Active | 2.0137 | Non-toxic | Non-toxic | Active | inhibition [21]: Active |

Source: ChEMBL document CHEMBL3627612, “Hirsutinolide Series Inhibit Stat3 Activity, Alter GCN1, MAP1B, Hsp105, G6PD, Vimentin, TrxR1, and Importin α-2 Expression, and Induce Antitumor Effects against Human Glioma” (J Med Chem, 2015)
